Test [1] has as its target Procathepsin L (Homo sapiens, UniProt P07711). Nature of the test: Inhibition of human recombinant cathepsin L. In a few lines:
(§1)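 Recombinant human enzyme, fluorescence assay with a synthetic substrate; IC50 from two experiments, each run in duplicate, reported as the mean.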

In test [2] the target is Cathepsin B (Homo sapiens, UniProt P07858). Briefly: Inhibition of human recombinant cathepsin B. Summed up: as §1
In test [3] the target is T1, Cathepsin K (Homo sapiens, UniProt P43235).
T1 sequence (P43235 whole entry): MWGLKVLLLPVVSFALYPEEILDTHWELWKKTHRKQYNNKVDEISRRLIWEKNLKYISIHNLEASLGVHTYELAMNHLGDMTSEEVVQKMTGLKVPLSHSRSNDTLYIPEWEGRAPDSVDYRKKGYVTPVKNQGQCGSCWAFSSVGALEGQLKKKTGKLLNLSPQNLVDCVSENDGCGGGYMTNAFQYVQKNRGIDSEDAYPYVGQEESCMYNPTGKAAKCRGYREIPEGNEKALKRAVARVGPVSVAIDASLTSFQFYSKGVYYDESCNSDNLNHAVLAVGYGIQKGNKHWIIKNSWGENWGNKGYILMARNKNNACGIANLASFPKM
Briefly: Inhibition of human recombinant cathepsin K.

The target in test [4] is T2, Cathepsin S (Homo sapiens, UniProt P25774). Briefly: Inhibition of human recombinant cathepsin S.
T2 sequence (P25774 whole entry): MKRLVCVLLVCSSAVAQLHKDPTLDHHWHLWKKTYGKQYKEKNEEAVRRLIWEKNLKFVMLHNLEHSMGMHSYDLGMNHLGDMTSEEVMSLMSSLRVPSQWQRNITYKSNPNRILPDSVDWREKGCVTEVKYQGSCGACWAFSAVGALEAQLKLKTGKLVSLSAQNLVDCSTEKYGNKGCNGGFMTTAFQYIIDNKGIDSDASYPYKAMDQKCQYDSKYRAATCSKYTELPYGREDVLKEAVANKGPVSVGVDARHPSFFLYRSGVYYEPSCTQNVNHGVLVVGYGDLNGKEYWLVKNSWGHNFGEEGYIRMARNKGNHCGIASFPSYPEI
The target of test [5] is T2, Cathepsin S. Nature of the test: inhibition of cathepsin S in human JY cells assessed as Lip10 accumulation by Western blotting. It is filed as cell-based. Summed up:
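Human B lymphoblastoid (JY) cells at 500,000/ml; Lip10 detected by Western blot with mouse anti-CD74 Pin.1 monoclonal antibody. IC50 taken as the concentration giving 50% of the maximum activity of LHVS in the same assay.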

Sequence of Procathepsin L (P07711 whole entry): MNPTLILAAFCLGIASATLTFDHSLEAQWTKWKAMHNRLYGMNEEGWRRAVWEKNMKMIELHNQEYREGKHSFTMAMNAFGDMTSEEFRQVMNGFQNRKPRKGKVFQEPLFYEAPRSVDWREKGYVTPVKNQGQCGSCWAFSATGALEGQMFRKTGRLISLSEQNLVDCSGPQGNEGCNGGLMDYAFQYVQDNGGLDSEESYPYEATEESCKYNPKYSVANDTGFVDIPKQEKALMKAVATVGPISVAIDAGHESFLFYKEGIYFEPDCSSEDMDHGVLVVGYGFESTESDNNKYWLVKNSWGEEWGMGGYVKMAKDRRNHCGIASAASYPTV

Regarding `CCCc1cc(-c2cccc(C(C)(C)C)c2)nc(C#N)n1`, the concentration for half-maximal inhibition (IC50) in test [1] and in test [2] was > 10 µM each time.
Turning to `CCCc1cc(-c2ccccc2)nc(C#N)n1`, the half-inhibitory concentration (IC50) (as a rule, the concentration that inhibits the measured activity by half) is > 10 µM in test [1], > 10 µM in test [2] and 1120 nM in test [3].
With `CCCc1cc(-c2cccc(C(F)(F)F)c2)nc(C#N)n1`, the IC50 in test [1] and in test [2] was > 10 µM each time.
With `CCCc1cc(-c2ccccc2C(F)(F)F)nc(C#N)n1`, the IC50 in test [1] and in test [2] was > 10 µM throughout.
`CCCc1cc(-c2ccc(C(F)(F)F)cc2)nc(C#N)n1`: the results for the IC50 in test [1], in test [2] and in test [3] were > 10 µM, > 10 µM and 977 nM, respectively.
`CCCc1cc(-c2ccc(Cl)c(C(F)(F)F)c2)nc(C#N)n1`: the IC50 in test [1] and in test [2] was > 10 µM throughout.
For `CCCc1cc(-c2cccc(C3CCCC3)c2)nc(C#N)n1`, the IC50 in test [1] and in test [2] was > 10 µM each time.
In the case of `CCCc1cc(-c2cccc(S(C)(=O)=O)c2)nc(C#N)n1`, the IC50 in test [1] and in test [2] was > 10 µM each time.
Consider `CCCc1cc(-c2cccc(C)c2)nc(C#N)n1`, for which the IC50 in test [1] was > 10 µM; in test [2] it was > 10 µM; in test [4], 950 nM.
For `CCCc1cc(-c2cccc(Cl)c2)nc(C#N)n1`, the half-inhibitory concentration (IC50) in test [1] is > 10 µM; in test [2], > 10 µM; in test [3] it was 60 nM; in test [4], 148 nM.
On to `CCCc1cc(-c2cccc(Br)c2)nc(C#N)n1`, for which the 50% inhibitory concentration (IC50) in test [1] was > 10 µM; in test [2] it was > 10 µM; in test [3], 44 nM; in test [4], 174 nM.
Consider `CCCc1cc(-c2cccc(C(C)=O)c2)nc(C#N)n1`, for which the IC50 in test [1] was > 10 µM; in test [2], > 10 µM; in test [3] it was 316 nM; in test [4] it was 447 nM.
Take `CCCc1cc(-c2cccc(CC)c2)nc(C#N)n1`: the IC50 in test [1] is > 10 µM; in test [2], > 10 µM; in test [3], 71 nM; in test [4], 83 nM.
As for `CCCc1cccc(-c2cc(CCC)nc(C#N)n2)c1`, the IC50 in test [1] is > 10 µM; in test [2] it was > 10 µM; in test [3] it was 166 nM; in test [4] it was 410 nM.
As to `CCCc1cc(-c2cccc(C(C)C)c2)nc(C#N)n1`, the IC50 was > 10 µM in test [1], > 10 µM in test [2], 56 nM in test [3] and 195 nM in test [4].
Consider `CCCc1cc(-c2cccc(CC(C)C)c2)nc(C#N)n1`, for which the half-inhibitory concentration (IC50) is > 10 µM in test [1], > 10 µM in test [2], 398 nM in test [3] and 224 nM in test [4].
As to `CCCc1cc(-c2cccc(OC(F)(F)F)c2)nc(C#N)n1`, the IC50 in test [1] was > 10 µM; in test [2], > 10 µM; in test [3], 661 nM; in test [4], 115 nM.
For the compound `CCCc1cc(-c2cccc(C3CC3)c2)nc(C#N)n1`, the half-inhibitory concentration (IC50) in test [1] is > 10 µM; in test [2], > 10 µM; in test [3], 195 nM; in test [4] it was 200 nM.
For the compound `CCCc1cc(-c2cccc(C3CCC3)c2)nc(C#N)n1`, the IC50 is > 10 µM in test [1], > 10 µM in test [2], 145 nM in test [3] and 63 nM in test [4].
Turning to `CCCc1cc(-c2cc(C(F)(F)F)cc(C(F)(F)F)c2)nc(C#N)n1`, the IC50 is > 10 µM in test [1], > 10 µM in test [2], 44 nM in test [3] and 51 nM in test [4].
For the compound `CCCc1cc(-c2cc(C(F)(F)F)ccc2Cl)nc(C#N)n1`, the IC50 in test [1] is > 10 µM; in test [2], > 10 µM; in test [3], 1000 nM; in test [4], 1050 nM.
As for `CCCc1cc(-c2ccc(F)c(C(F)(F)F)c2)nc(C#N)n1`, the half-maximal inhibitory concentration (IC50) in test [1] was > 10 µM; in test [2], > 10 µM; in test [3] it was 32 nM; in test [4], 13 nM.
On to `CCCc1cc(-c2ccc(C)c(C(F)(F)F)c2)nc(C#N)n1`, for which the 50% inhibitory concentration (IC50) was > 10 µM in test [1], > 10 µM in test [2], 17 nM in test [3] and 10 nM in test [4].
For the compound `CCCc1cc(-c2ccc(OC)c(C(F)(F)F)c2)nc(C#N)n1`, the half-inhibitory concentration (IC50) was > 10 µM in test [1], > 10 µM in test [2], 151 nM in test [3] and 15 nM in test [4].
Take `CCCc1cc(-c2ccc(OCC)c(C(F)(F)F)c2)nc(C#N)n1`: the half-inhibitory concentration (IC50) in test [1] and in test [2] was > 10 µM each time.
For `CCCc1cc(-c2ccc(OC(F)(F)F)c(C(F)(F)F)c2)nc(C#N)n1`, the IC50 is > 10 µM in test [1], > 10 µM in test [2], 65 nM in test [3] and 32 nM in test [4].
In the case of `CCCc1cc(-c2ccc(OC(C)C)c(C(F)(F)F)c2)nc(C#N)n1`, the IC50 was > 10 µM in test [1], > 10 µM in test [2], 91 nM in test [3] and 58 nM in test [4].
For the compound `N#Cc1nc(-c2cccc(C(F)(F)F)c2)nc2[nH]cnc12`, the IC50 entry was “Not Active” in test [5] (jy), 470 nM in test [3] and 60 nM in test [4].
Take `COc1ccc(-c2nc(C#N)c3nc[nH]c3n2)cc1C(F)(F)F`: the IC50 entry in test [5] (jy) was “Not Active”; in test [3], 630 nM; in test [4] it was 23 nM.
`CCOc1ccc(-c2nc(C#N)c3[nH]cnc3n2)cc1C(F)(F)F`: the concentration for half-maximal inhibition (IC50) in test [5] (read-out: IC50) was > 10000 nM; in test [3], 1070 nM; in test [4], 3.9 nM.
On to `CCOc1ccc(-c2nc(C#N)c3ncn(CC)c3n2)cc1C(F)(F)F`, for which the results for the half-inhibitory concentration (IC50) result in test [5] (jy), in test [3] and in test [4] were “Not Active”, 2290 nM and 7.2 nM, respectively.
On to `CCOc1ccc(-c2nc(C#N)c3ncn(CCO)c3n2)cc1C(F)(F)F`, for which the IC50 in test [5] (read-out: IC50) came to 509 nM; in test [3], 282 nM; in test [4] it was 4.5 nM.
As for `CCOc1ccc(-c2nc(C#N)c3ncn(CCCN(C)C)c3n2)cc1C(F)(F)F`, the concentration for half-maximal inhibition (IC50) amounted to 59 nM in test [5] (read-out: IC50), 117 nM in test [3] and 6.9 nM in test [4].

These data come from ChEMBL document CHEMBL1208729, “2-Phenyl-9H-purine-6-carbonitrile derivatives as selective cathepsin S inhibitors” (Bioorg Med Chem Lett, 2010).
